ASAP1 inh: ASAP1 ArfGAP inhibition. inhibition, % at 16.5 µM. ASAP1-stimulated ARF1 GTP hydrolysis, GDP FP detection. Q9ULH1. 360,000 tested, 0.19% active; in the data active = inhibition above about 25%
Target sequence (Q9ULH1 325-724 limits assumed): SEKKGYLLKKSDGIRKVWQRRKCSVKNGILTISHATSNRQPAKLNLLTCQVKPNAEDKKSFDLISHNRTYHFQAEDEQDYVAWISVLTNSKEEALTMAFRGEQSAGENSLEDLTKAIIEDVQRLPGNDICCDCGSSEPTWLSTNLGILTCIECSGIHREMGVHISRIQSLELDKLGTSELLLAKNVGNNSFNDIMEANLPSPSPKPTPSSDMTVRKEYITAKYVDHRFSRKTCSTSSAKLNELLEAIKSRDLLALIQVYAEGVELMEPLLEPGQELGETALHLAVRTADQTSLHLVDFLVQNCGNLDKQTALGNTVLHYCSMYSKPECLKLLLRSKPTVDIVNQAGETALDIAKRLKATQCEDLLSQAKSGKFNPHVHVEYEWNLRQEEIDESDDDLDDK
Fh CTSL1 inh: counter-screen for PFM18AAP inhibitors: inhibitors of F. hepatica cathepsin L1; recombinant F. hepatica cathepsin L1, Z-Leu-Arg-MCA fluorescence; inhibition, % at 5.96 µM; 300,000 tested, 0.49% active; AID 1906;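 active = inhibition above the mean of all tested compounds plus 3 SD, set per screening campaign, cut at about 17% in these data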
GC-B act: GC-B (human) receptor activation; P20594; 370,000 tested, 0.11% active; HEK293-GC-B cells, CNP EC30, cGMP TR-FRET; 0% at EC30 CNP, 100% saturating CNP; activation, % at 10 µM;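 active = activation at 10 µM reaching about 35% in either raw or pattern-adjusted values, limit read from the data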
HCV core dimer: HCV core protein dimerization inhibition. 300,000 tested, 0.33% active. AID 1899. inhibition, % at 5 µM. TR-FRET GST/Flag-core106 dimerization, 1536-well;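 active = inhibition above the mean of all tested compounds plus 3 SD, set per screening campaign, cut at about 45% in these data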
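System – GST-tagged and Flag-tagged HCV core protein residues 1-106 · Repeats – one well for each compound · Technique – TR-FRET 671 and 617 nm emission · Doses – one concentration, 5 µM, in 0.5% DMSO · Times – 4 h, 22.5 °C incubation · Also added – Eu donor and XL665 acceptor anti-tag antibodies · Measure – percent inhibition of core106 dimerization signal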
GC-A act: GC-A (human) enzyme activation; P16066; HEK293 GC-A cells, cGMP TR-FRET, EC30 ANP; 0% at EC30 ANP, 100% saturating ANP; activation, % at 10 µM; 370,000 tested, 0.14% active; in the data active = activation above about 40%
ARFGAP1 inhibitor: inhibitors of rat ARFGAP1; Q62848; Arfgap1-stimulated ARF1 GTP hydrolysis, GDP FP detection; inhibition, % at 16.5 µM; 360,000 tested, 0.26% active; AID 651572;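 active = inhibition above a per-plate limit, mean inhibition of low control wells plus 3 SD, cut at about 25% in these data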
Target sequence (Q62848 1-136 limits assumed): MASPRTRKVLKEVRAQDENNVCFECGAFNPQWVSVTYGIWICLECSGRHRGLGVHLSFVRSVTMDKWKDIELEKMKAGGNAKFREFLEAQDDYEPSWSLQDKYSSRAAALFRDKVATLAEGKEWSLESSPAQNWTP
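Material: rat Arfgap1 GAP domain (His6, aa 1-136), purified enzyme. Also added: human ARF1(Δ1-17)-GTP substrate. Compound dosing: 16.5 µM single point, 1.26% DMSO. Timing: enzyme reaction 120 min at 25 °C after 20 min preincubation. Signal: GDP detection by fluorescence polarization. Read-out basis: percent inhibition of GAP-stimulated GDP formation, scaled between DMSO and no-Arfgap1 medians.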
Large screens that a line does not name were inactive. Hits are enriched below; roughly 1.2% of the tested compounds scored in any of these assays.

CN(C)c1cc(Cl)c2nonc2c1N	Fh CTSL1 inh 39.3
C(=C\c1ccco1)/c1ccc2ccccc2n1	HCV core dimer 53
Cc1ccc(CCNC(=O)c2cc(S(=O)(=O)N3CCOCC3)cn2C)cc1	Fh CTSL1 inh 67
CC1=NN(c2ccccc2)C(=O)C1N=Nc1ccccc1 (stereo not given)	none
NS(=O)(=O)c1ccc(N=Nc2c(-c3ccccc3)[nH]n(-c3nc(-c4ccccc4)cs3)c2=O)cc1	HCV core dimer 46.1
O=C(N[C@H]1CC[C@H](CCNC(=O)C2CC2)O[C@@H]1CO)c1ccccn1	none (no result: Fh CTSL1 inh, HCV core dimer)
Cc1ccc(NC(=O)c2sc(C)nc2C)c(C)c1	Fh CTSL1 inh 18
COc1ccc(OC)c(CNC(=O)Cc2c(C(=O)O)[nH]c3ccccc23)c1	none
Cc1ccc(C)c(NC(=O)c2cnc3n(c2=O)CCS3)c1	none
Cc1ccc(-c2cc(C(F)F)nc(S(C)(=O)=O)n2)cc1	GC-A act 74
O=C(Nc1ccc(N2CCCC2)cc1)c1cc(Br)ccc1Cl	ARFGAP1 inhibitor 31.6
Cc1ccc2c(CC(=O)N3CCOCC3)coc2c1	none
CCN(CC)C(=O)CN(c1cccc(Br)c1)S(C)(=O)=O	none
Cc1cc(C)c[n+](CC(=O)c2ccccc2)c1	none (no result: Fh CTSL1 inh, HCV core dimer)
COc1ccc(-c2csc(NC(C)c3nc4cc(C(=O)NCCCO)ccc4n3Cc3ccc(C)cc3)n2)cc1 (stereo not given)	GC-B act 46.6
COc1ccccc1NS(=O)(=O)c1cccc(C(=O)N/N=C(/C)c2ccc(-n3ccnc3)cc2)c1	none (no result: Fh CTSL1 inh, HCV core dimer)
COc1ccc2c(Cl)c(C(=O)N/N=C/c3ccncc3)sc2c1	none
CCN1C(=S)N[C@@H](c2cccc(F)c2)C(C(=O)OC)=C1C	GC-B act 45.4
COc1ccccc1-c1cc(C(F)(F)F)nc(S(=O)(=O)CCCC(=O)N2CCCCC2C)n1 (stereo not given)	GC-A act 77.7
COc1ccc(NC(=O)c2cc3c(s2)CCC3)cc1S(=O)(=O)N1CCOCC1	HCV core dimer 94.1
O=C(CN(c1ccc(Cl)c(C(F)(F)F)c1)S(=O)(=O)c1ccccc1)N1CCOCC1	none
CCSc1nnc(NC(=O)C2CCCCC2C(=O)OCC(F)(F)C(F)F)s1 (stereo not given)	none
Cc1cccn2c(=O)c3cc(S(=O)(=O)c4ccccc4)c(=N)n(Cc4cccnc4)c3nc12	none
COc1ccc(N(CC(=O)NCc2ccc(Cl)cc2)S(=O)(=O)c2c(C)noc2C)cc1	none
O=C(CSc1nnnn1-c1ccc2c(c1)OCCO2)OC1CCCCC1	Fh CTSL1 inh 78
Cc1cc(N)n(-c2ccccn2)n1	none
N#CN(CC(N)=O)c1nc(N2CCCCC2)nc(N2CCCCC2)n1	Fh CTSL1 inh 25.3
O=C(CCN1CCN(c2ccc([N+](=O)[O-])cc2)CC1)c1ccc(Cl)cc1	GC-A act 63
COc1ccc(CN2CCN(c3cccc(C)c3C)CC2)cc1OC	ARFGAP1 inhibitor 34
CCCCC1=CC2=C(c3ccco3)C(=O)C(C)(OC(=O)c3ccc(OC)cc3)C(=O)C2=CN1c1ccc(OC)cc1 (stereo not given)	HCV core dimer 58
O=C(Nc1cccc2cccnc12)c1cc(F)c(F)cc1Cl	none
COc1ccc(C(c2nnnn2C2CCCCC2)N2CCN(C)CC2)c(OC)c1 (stereo not given)	Fh CTSL1 inh 17.9
Cc1c(C(=O)N2CCOCC2)sc(NC(=O)c2ccc([N+](=O)[O-])cc2)c1C#N	none
CC(=O)c1sc(Nc2cccc3ccccc23)nc1C	none
Cc1ccc(C(=O)NC2(O)C(=O)c3ccccc3C2=O)cc1C	Fh CTSL1 inh 58.3
O=C(NC(=S)Nc1cccc(S(=O)(=O)NC2=NCCC2)c1)c1cc(-c2ccco2)nc2ccccc12	none
CCNC(=O)C1CC(=O)OC12CCCCC2 (stereo not given)	none
O=c1[nH]c(N2CCOCC2)cc2ccccc12	Fh CTSL1 inh 55.9
NC(=O)CSc1nc2scc(-c3ccco3)c2c(=O)n1-c1ccccc1	Fh CTSL1 inh 28
c1ccc(Cn2c(-c3cncs3)nc3ccccc32)cc1	none
CC1=C/C(=C(/c2ccc(O)c(C)c2)c2ccccc2S(=O)(=O)O)C=CC1=O	none (no result: Fh CTSL1 inh, HCV core dimer)
Cc1ccc(N=Cc2c(O)n(-c3ccc4c(c3)OCO4)c(=O)c3ccccc23)cc1	HCV core dimer 62.3
COCCCn1c(SCC(=O)N2CCc3ccccc32)nnc1-c1ccoc1C	HCV core dimer 55
COc1ccc(/C=c2\s/c(=C(/C#N)C(=O)NCc3ccco3)n(-c3ccccc3)c2=O)cc1	HCV core dimer 58.3
CC1(Cc2ccc(OC(F)(F)F)cc2)C(=O)Nc2ccc(S(=O)(=O)NC3CCCCC3)cc21 (stereo not given)	none (no result: Fh CTSL1 inh, HCV core dimer)
O=C(CCOc1ccccc1)N1CCN(S(=O)(=O)c2cccs2)CC1	none
CC(C)Nc1nc(Cl)nc(N(C#N)CN2C(=O)c3ccccc3C2=O)n1	GC-B act 48.4, GC-A act 47.7
O=C(/C=C/c1ccco1)NC(=S)Nc1cccc(-c2nc3ccccc3o2)c1	HCV core dimer 56.0
CCOC(=O)N1CCN(c2ccc(C(=O)c3cccc(F)c3)cc2)CC1	none (no result: ASAP1 inh, GC-B act, GC-A act, ARFGAP1 inhibitor)
CCOC(=O)N1CCC(NC(=O)c2cccc3c2C(=O)N(c2ccc(OC)cc2)C3)CC1	HCV core dimer 59.4
COc1ccc2c(c1)CCCN2C(N)=Nc1ccc(Cl)cc1	none
Cc1onc(-c2c(Cl)cccc2Cl)c1C(=O)NCC1CCCO1 (stereo not given)	none
CC(C)C[C@H](NC(=O)OC(C)(C)C)C(=O)N[C@@H](CO)[C@H](O)[C@@H]1C[C@@H]1C(=O)N(C)C	none (no result: ASAP1 inh, GC-B act, GC-A act, ARFGAP1 inhibitor)
O=C(CNC(=O)c1ccccc1)OCc1cc(=O)n2cc(Br)ccc2n1	none
O=C1Nc2ccc(C(F)(F)F)cc2N2CCCC12 (stereo not given)	none (no result: ASAP1 inh, GC-B act, GC-A act, ARFGAP1 inhibitor)
Cc1cc(C)c2sc(N(CCCN(C)C)C(=O)c3ccc(S(=O)(=O)N4CCc5ccccc5C4)cc3)nc2c1	none (no result: ASAP1 inh, GC-B act, GC-A act, ARFGAP1 inhibitor)
CC(C)CC(NC(N)=O)C(=O)OCC(=O)N(Cc1ccccc1)Cc1ccccc1 (stereo not given)	none
O=C(Nc1ccccc1)C1C2/C=C\CCCCC21 (stereo not given)	none

Bioassay records (PubChem)
